Experimental data gathered from unrelated publications.
ABL1 non-phosphorylated: Tyrosine-protein kinase ABL1, non-phosphorylated (ABL1, Homo sapiens, UniProt P00519)
ABL1 H396P non-phosphorylated: Tyrosine-protein kinase ABL1, non-phosphorylated (ABL1, Homo sapiens, UniProt P00519, H396P)
ABL1 F317L phosphorylated: Tyrosine-protein kinase ABL1, phosphorylated (ABL1, Homo sapiens, UniProt P00519, F317L)
ABL1 T315I non-phosphorylated: Tyrosine-protein kinase ABL1, non-phosphorylated (ABL1, Homo sapiens, UniProt P00519, T315I)
ABL1 phosphorylated: Tyrosine-protein kinase ABL1, phosphorylated (ABL1, Homo sapiens, UniProt P00519)
ABL1 F317I non-phosphorylated: Tyrosine-protein kinase ABL1, non-phosphorylated (ABL1, Homo sapiens, UniProt P00519, F317I)
ABL1 E255K: Tyrosine-protein kinase ABL1 (ABL1, Homo sapiens, UniProt P00519, E255K)
ABL1 T315I phosphorylated: Tyrosine-protein kinase ABL1, phosphorylated (ABL1, Homo sapiens, UniProt P00519, T315I)
ABL1 Q252H non-phosphorylated: Tyrosine-protein kinase ABL1, non-phosphorylated (ABL1, Homo sapiens, UniProt P00519, Q252H)
ABL1 Y253F phosphorylated: Tyrosine-protein kinase ABL1, phosphorylated (ABL1, Homo sapiens, UniProt P00519, Y253F)

| Compound | target | effect on | technique | tested at | remaining binding |
| --- | --- | --- | --- | --- | --- |
| O=c1nc(-c2ccccn2)sc2ccccc12 | ABL1 non-phosphorylated | binding | competition with immobilised ligand | 1 µM | 93% |
| O=C(NCCCN1CCOCC1)c1ccc(Nc2ncc(Cl)c(-c3ccc(Cl)s3)n2)cc1 | ABL1 H396P non-phosphorylated | binding | competition with immobilised ligand | 1 µM | 4.2% |
| CNC(=O)[C@@H]1CC[C@@H](n2c(-c3ccc4cnccc4c3)nc3ccc(C(=O)NCc4cccc(C(N)=O)c4)cc32)C1 | Tyrosine-protein kinase ABL1, phosphorylated (ABL1, Homo sapiens, UniProt P00519, Q252H) | binding | competition with immobilised ligand | 1 µM | 100% |
| O=C(NCC1CCOCC1)c1n[nH]cc1NC(=O)c1c(F)cccc1F | ABL1 F317L phosphorylated | binding | competition with immobilised ligand | 1 µM | 88% |
| O=C(c1ccc(Nc2ncc(Cl)c(-c3cc4ccccc4s3)n2)cc1)N1CCC(N2CCCC2)CC1 | ABL1 T315I non-phosphorylated | binding | competition with immobilised ligand | 1 µM | 0.9% |
| CC(C)(C)c1ccc(-c2nc(CBr)nn2-c2cccc(O)c2)cc1 | Tyrosine-protein kinase ABL1, phosphorylated (ABL1, Homo sapiens, UniProt P00519, E255K) | cell-free assay | competition with immobilised ligand | 10 µM | 74% |
| N[C@H]1CCN(c2nccc(-c3cnn4ncccc34)n2)C1 | ABL1 phosphorylated | binding | – | 1 µM | 88% |
| Cn1cc(Cl)c2c(Oc3c(F)cc(Nc4cc(Cl)nc(N)n4)cc3F)ccnc21 | ABL1 F317I non-phosphorylated | binding | competition with immobilised ligand | 0.1 µM | 93% |
| c1cnn2ncc(-c3ccnc(N4CCC45COC5)n3)c2c1 | ABL1 E255K | binding | – | 1 µM | 63% |
| CCCCN(CCCC)C(=O)CN1C[C@@H](c2cc(OC)c3c(c2)OCO3)[C@H](C(=O)O)[C@H]1CC(C)(C)CCC | ABL1 F317L phosphorylated | cell-free assay | competition with immobilised ligand | 1 µM | 93.5% |
| O=C(Nc1c[nH]nc1C(=O)NC1CCNCC1)c1cc(F)cc(F)c1 | ABL1 phosphorylated | binding | competition with immobilised ligand | 1 µM | 100% |
| c1cncc(-c2cccc(Nc3nccc(NC4CCCCC4)n3)c2)c1 | ABL1 T315I phosphorylated | binding | competition with immobilised ligand | 10 µM | 73% |
| COc1ccnn2ncc(-c3ccnc(N(C)C)n3)c12 | Tyrosine-protein kinase ABL1 (ABL1, Homo sapiens, UniProt P00519, F317L) | binding | – | 1 µM | 85% |
| O=C(c1ccc(Nc2ncc(Cl)c(-c3ccc(Cl)s3)n2)cc1)N1CCC(N2CCCC2)CC1 | ABL1 non-phosphorylated | binding | competition with immobilised ligand | 1 µM | 4.3% |
| C=CC(=O)N1CCC(C(=O)NCC(=O)N2CCN(c3nc(-c4cnc(N)nc4C(F)F)nc(N4CCOCC4)n3)CC2)CC1 | Tyrosine-protein kinase ABL1, phosphorylated (ABL1, Homo sapiens, UniProt P00519, H396P) | binding | competition with immobilised ligand | 1 µM | 83% |
| CCN1CCN(Cc2ccc(C(=O)Nc3ccc(C)c(Oc4ccc5c(c4)CC(=O)N5)c3)cc2C(F)(F)F)CC1 | ABL1 T315I phosphorylated | binding | competition with immobilised ligand | 1 µM | 88% |
| C[C@@H](c1ccc(-n2cnc3c(N)ncnc32)cc1)N1CCc2nn(C)c(Cc3ccccc3)c2C1=O | ABL1 phosphorylated | binding | competition with immobilised ligand | 0.1 µM | 90% |
| N#Cc1ccccc1CSc1nnc2c(n1)[nH]c1ccccc12 | ABL1 non-phosphorylated | binding | competition with immobilised ligand | 10 µM | 86% |

| Compound | target | effect on | technique | tested at | remaining binding |
| --- | --- | --- | --- | --- | --- |
| Nc1ncc2c(n1)-c1c([nH]c3ccc(C#CC4CC4)cc13)CCCC2 | Tyrosine-protein kinase ABL1, non-phosphorylated (ABL1, Homo sapiens, UniProt P00519, F317L) | binding | competition with immobilised ligand | 1 µM | 63% |
| CN1CCN(c2ccc(Nc3nccc(-c4ccccc4)n3)cc2C(F)(F)F)CC1 | Tyrosine-protein kinase ABL1 (ABL1, Homo sapiens, UniProt P00519, Y253F) | binding | – | 10 µM | 16% |
| CN(CCCC(F)(F)F)c1nccc(-c2cnn3ncccc23)n1 | Tyrosine-protein kinase ABL1 (ABL1, Homo sapiens, UniProt P00519, T315I) | binding | – | 1 µM | 100% |
| CC(C)(O)c1cncc(-c2nc3ccc(F)cc3n2C2CC2)c1 | ABL1 H396P non-phosphorylated | cell-free assay | competition with immobilised ligand | 1 µM | 85% |
| C[C@@H]1CCN(c2nccc(-c3cnn4ncccc34)n2)C1 | Tyrosine-protein kinase ABL1 (ABL1, Homo sapiens, UniProt P00519, H396P) | binding | – | 1 µM | 79% |
| CCc1ccccc1C(=O)Nc1n[nH]c2c(C)c(F)c(C3C(C#N)=C(C)N(C)C(C)=C3C#N)cc12 | ABL1 Q252H non-phosphorylated | cell-free assay | competition with immobilised ligand | 1 µM | 82% |
| Cc1cnc(Nc2ccc(C(=O)N3CCC(N4CCCC4)CC3)cc2)nc1-c1cc2ccccc2s1 | ABL1 Y253F phosphorylated | binding | competition with immobilised ligand | 1 µM | 0.6% |
| F[C@@H]1CCN(c2nccc(-c3cnn4ncccc34)n2)C1 | ABL1 E255K | binding | – | 1 µM | 100% |
| COc1cnc(Nc2cccc(S(N)(=O)=O)c2)nc1N1CCN(c2ccccc2)C(=O)C1 | ABL1 F317I non-phosphorylated | binding | competition with immobilised ligand | 1 µM | 89% |
| COc1ncc2cc3ccccc3nc2c1C#N | ABL1 Q252H non-phosphorylated | cell-free assay | competition with immobilised ligand | 5 µM | 100% |
| O=C(NCCCN1CCOCC1)c1ccc(Nc2nccc(-c3cc4ccccc4s3)n2)cc1 | ABL1 non-phosphorylated | binding | competition with immobilised ligand | 1 µM | 37% |
| Cc1cc(NC(=O)c2cccc(S(F)(F)(F)(F)F)c2)cc(-n2ccn3nc(-c4cccnc4)cc23)c1 | ABL1 F317I non-phosphorylated | binding | competition with immobilised ligand | 1 µM | 100% |
| Cc1cnn2ncc(-c3ccnc(N(C)C)n3)c2c1 | Tyrosine-protein kinase ABL1 (ABL1, Homo sapiens, UniProt P00519, Q252H) | binding | – | 1 µM | 100% |
| COc1cnc(Nc2cccc(S(N)(=O)=O)c2)nc1N1CCN(c2ccccc2)CC1 | ABL1 T315I non-phosphorylated | binding | competition with immobilised ligand | 1 µM | 89% |
| O=C(N[C@H]1CCCCC/C=C\C2C[C@@]2(C(=O)O)NC(=O)[C@@H]2C[C@@H](Oc3ccncc3)CN2C1=O)OC1CCCC1 (stereo partly drawn) | Tyrosine-protein kinase ABL1, phosphorylated (ABL1, Homo sapiens, UniProt P00519, F317I) | binding | – | 1 µM | 96% |
| FC(F)(F)Oc1cccc(-c2cnc3ccc(-c4ccncc4)nn23)c1 | ABL1 non-phosphorylated | cell-free assay | competition with immobilised ligand | 5 µM | 68% |
| O=C(c1ccc(Nc2nccc(-c3cc4ccccc4s3)n2)cc1)N1CCC(N2CCCC2)CC1 | Tyrosine-protein kinase ABL1, phosphorylated (ABL1, Homo sapiens, UniProt P00519, M351T) | binding | competition with immobilised ligand | 1 µM | 17% |
| CSc1cccnc1N1CCN(Cc2nc3ccccc3[nH]2)CC1 | ABL1 Y253F phosphorylated | cell-free assay | competition with immobilised ligand | 1 µM | 76% |
